According to PMC4075987 (Biochemistry, 2014):
Entries after “also recorded” stand apart in the source; their conditions may differ. Read-outs that look alike come from different tables or passages of the source. Values belong to the molecule of their own block, whether it stands above or below them. Square brackets hold non-standard residues; d marks the D form. Peptide text beside a SMILES is read from it. Orn(N5-OH,N5-Ac) = CC(=O)N(O)CCC[C@H](N)C(=O)O

How the values were obtained:
apo-FbpABp [1] = target: T1, apo-FbpABp (Bordetella pertussis, UniProt Q7VXW9); type: binding
T1 sequence (Q7VXW9 31-349): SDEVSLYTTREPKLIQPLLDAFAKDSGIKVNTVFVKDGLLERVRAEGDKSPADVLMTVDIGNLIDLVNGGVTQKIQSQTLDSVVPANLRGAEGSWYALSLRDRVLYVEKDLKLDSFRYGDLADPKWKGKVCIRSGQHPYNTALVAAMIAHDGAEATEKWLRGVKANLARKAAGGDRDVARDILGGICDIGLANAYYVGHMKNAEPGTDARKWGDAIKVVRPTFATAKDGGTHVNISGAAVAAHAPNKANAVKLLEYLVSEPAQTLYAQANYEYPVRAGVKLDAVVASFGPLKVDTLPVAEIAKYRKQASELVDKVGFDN

apo-FbpABp [2] = target: T1, apo-FbpABp; test: UV-vis spectral difference experiment between apo-DFB and apo-FbpABp; type: binding; conditions: results not shown
FbpABp = type: binding, Bordetella pertussis; conditions: absence of a suitable synergistic anion
Method in brief: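 Recombinant B. pertussis FbpA was made periplasmically in B. bronchiseptica ΔfbpA grown in iron-depleted Stainer–Scholte medium at 35 °C, then osmotic-shock extracted and DEAE-purified. Apo-protein took 50 equiv carbonate/oxalate (30 min) then 10 equiv Fe(ClO4)3 (overnight, 4 °C, filtered), or 10 equiv citrate/NTA then 2 equiv 1:1 Fe-anion. Iron was titrated to maximal CT band, dialysed, then competed against EDTA; pH 6.5 MES/NaCl.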

apo-FbpABp [3] = target: T1, apo-FbpABp; conditions: pH 6.5, 50 mM MES, 100 mM NaCl; monitored 3 h
[4] = read-out: Kd (apparent Fe3+-siderophore/apo-FbpABp dissociation constant, eq 3), ferric siderophore complex, one-site model, 50 mM MES, 100 mM NaCl, pH 6.5, room temperature

Molecule: O=C1CCC(=O)N(O)CCC(O)CNC(=O)CCC(=O)N(O)CCC(O)CN1 (centres unmarked) [ALC, alcaligin]
Kd (apo-FbpABp [1]; [4]): ~100 nM

Molecule: O=C(N[C@H]1COC(=O)[C@@H](NC(=O)c2cccc(O)c2O)COC(=O)[C@@H](NC(=O)c2cccc(O)c2O)COC1=O)c1cccc(O)c1O [ENT, enterobactin]
Kd (apo-FbpABp [1]): ~1000 nM | quenching of apo-protein fluorescence emission band by apo-siderophore (apo-FbpABp [1]; apo-siderophore, final protein:apo-siderophore 1:4 (ALC), 1:2 (ENT)): < 16%

Molecule: [Fe+3] [Fe^3+, Ferric iron]
Fe3+ sequestration by FbpABp (FbpABp): No Fe^3+ sequestration was observed

Molecule: ferric-alcaligin [Fe2(ALC)3]
Qmax (maximum % quenching) (apo-FbpABp [1]; ferric siderophore complex, emission 352 nm, excitation 297 nm, pH 6.5): ~80% | blue shift of FbpABp emission band (apo-FbpABp [1]; on addition of ferric siderophore to apo-FbpABp): ~8 nm | Kd (apo-FbpABp [1]; [4]): 130 ± 40 nM | change of ferric siderophore CT band after addition of apo-FbpABp (apo-FbpABp [3]): shift in λmax from 428 nm (CT band for Fe2ALC3) to 410 nm; also recorded: λmax shifted from 428 to 410 nm

Second part, led by results:

Kd (apo-FbpABp [1]): ~1000 nM
Molecule: CC(=O)N(O)CCCCCNC(=O)CCC(=O)N(O)CCCCCNC(=O)CCC(=O)N(O)CCCCCN [DFB, desferrioxamine B]
binding of apo-siderophore by apo-FbpABp (apo-FbpABp [2]): not able to bind an apo-siderophore effectively

Kd (apo-FbpABp [1]; [4]): ~1000 nM
Molecule: CC(=O)N([O-])CCC[C@@H]1NC(=O)CNC(=O)CNC(=O)CNC(=O)[C@H](CCCN([O-])C(C)=O)NC(=O)[C@H](CCCN([O-])C(C)=O)NC1=O.[Fe+3] [FC, ferrichrome] (cyclo(GGG[Orn(N5-OH,N5-Ac)][Orn(N5-OH,N5-Ac)][Orn(N5-OH,N5-Ac)]))
